In publication PMC3929184 (Journal of controlled release : official journal of the …, 2013):

Experiments:
[1] = Glucose tolerance test after nasal administration in mice; type: in vivo, WT C57BL/6 mice; details: systemic uptake monitored functionally by glucose-tolerance test
Summary of the method: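 Male C57BL/6 mice (6-9 weeks; Nnt deletion), acclimatized 2 weeks, fasted 18 h, lightly isoflurane-anesthetized. 20 μL of test peptide or its glycolipid conjugate (various concentrations) or saline was dripped slowly into the nasal cavity. After 1 h, glucose 2 g/kg was injected (n = 2 each). Blood glucose was read by glucometer from ~5 μL tail-nick blood at set times, and AUC was calculated.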

furin protease = furin protease (Homo sapiens, UniProt P09958); assay: In vitro cleavage by furin protease; type: in vitro ADME; details: Figure S1
furin protease, sequence (P09958 108-794): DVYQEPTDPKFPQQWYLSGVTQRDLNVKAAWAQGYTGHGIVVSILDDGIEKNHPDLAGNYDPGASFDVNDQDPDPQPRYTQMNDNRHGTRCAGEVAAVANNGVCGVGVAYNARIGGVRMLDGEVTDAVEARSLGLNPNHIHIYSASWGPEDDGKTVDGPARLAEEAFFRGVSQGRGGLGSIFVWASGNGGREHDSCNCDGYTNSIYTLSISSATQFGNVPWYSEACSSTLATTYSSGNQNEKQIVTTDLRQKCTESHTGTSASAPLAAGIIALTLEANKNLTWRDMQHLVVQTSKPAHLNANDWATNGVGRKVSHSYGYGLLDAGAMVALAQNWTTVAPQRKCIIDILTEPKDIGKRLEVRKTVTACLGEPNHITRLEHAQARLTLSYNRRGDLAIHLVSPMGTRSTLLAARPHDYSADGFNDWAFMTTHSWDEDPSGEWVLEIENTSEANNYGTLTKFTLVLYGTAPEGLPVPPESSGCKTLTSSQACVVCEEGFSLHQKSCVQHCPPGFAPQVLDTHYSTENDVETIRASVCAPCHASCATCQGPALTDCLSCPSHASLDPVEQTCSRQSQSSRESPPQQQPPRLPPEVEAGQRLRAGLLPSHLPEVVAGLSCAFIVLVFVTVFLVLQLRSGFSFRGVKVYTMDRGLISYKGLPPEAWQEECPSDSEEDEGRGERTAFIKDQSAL

Glucagon-like peptide-1 [GLP-1*]
Mucosal absorption after nasal application [1]: evidence for absorption
Cleavage by the furin protease (furin protease): resistant to cleavage
